PGC1a acetyl inh: inhibitors of PGC1a acetylation signal, primary screen, cell-based, U2OS, AlphaScreen, inhibitor mode; AlphaScreen anti-acetyl-lysine; with virally co-expressed GCN5 acetyltransferase; inhibition, % at 15.6 µM; 350,000 compounds, 0.17% hits; AID 651687, 2012;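 active = every replicate shows inhibition of at least 40%; inconclusive = mean inhibition at least 40% but some replicate below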
HIV Env fusion: inhibitors of HIV-1 Env-driven cell-cell fusion, primary screen, HeLa-JRFL effector, CEM21 target cells, luciferase; inhibition, % at 12.3 µM; 360,000 compounds, 1.1% hits;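 active = mean replicate inhibition score of at least 50 and every replicate individually at or above 50; inconclusive = only one of the two criteria met; inactive = mean below 50 and not all replicates reaching 50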
FN deposit inh: inhibitors of fibronectin matrix deposition, primary screen, AH1F cells, Alexa488-fibronectin fluorescence, plate reader. AH1F fibroblasts, overnight. inhibition, % at 12.6 µM. 350,000 compounds, 0.086% hits. AID 743247, 2014;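 active = mean inhibition across replicates of 30% or more, regardless of how many single replicates reach that level; inconclusive = mean under 30% yet at least half of replicates reach 30%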
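Material: AH1F fibroblasts assembling fluorescent fibronectin matrix; amount: 10000 AH1F cells/well; medium: DMEM, 2% serum; reagent: Alexa488-fibronectin, 24 nM final in well; dosing: single compound dose, delivered by pin transfer; incubation: 1 h adhesion, overnight exposure; detection: fluorescence after three HBSS washes, excitation 485 nm, emission 525 nm; measure: fibronectin deposition inhibition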
rRNA inh HTS: reduced GFP signal of wild-type E. coli, primary screen, bacterial rRNA inhibitor project, GFP/RFP fluorescence, OD600, single point. E. coli WT GFP vs humanized-ribosome RFP mutants, 24 h; stronger effect = lower value; DMSO median 0, no signal -100. 350,000 compounds, 1.6% hits. GFP signal change (wild-type ribosome), % (test concentration not listed);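 active = significant combined selectivity score with lowered wild-type GFP, culture density cut under 30%, mutant RFP and density less affected; inactive = any of these conditions unmet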
DENV2 CPE: inhibitors of DENV2 cytopathic effect, primary screen, cell-based, plate reader, single concentration | CPE inhibition, % at 9.99 µM | 350,000 compounds, 1.7% hits | DENV2-infected cells, cytopathic effect rescue; in the data active = CPE inhibition above about 20%, passing the limit was not always enough; inconclusive = no clear call, values can overlap the other calls; tested in BHK-21 cells
PglD DTNB: C. jejuni PglD acetyltransferase inhibitors, primary screen, biochemical, DTNB colorimetric, single point; UDP-N-acetylbacillosamine N-acetyltransferase PglD (Campylobacter jejuni); purified PglD enzyme, DTNB colorimetric CoA detection; 360,000 compounds, 0.098% hits; inhibition, % at 12.5 µM; in the data active = inhibition above about 16%, passing the limit was not always enough; inconclusive = no clear call, values can overlap the other calls
A number is an active result; – = inactive; ? = inconclusive; · = not tested or not shown; [ ] = remark or other dose. This is a sample that favours compounds with a hit; in the whole collection about 3.5% have one here.

SMILES	PGC1a acetyl inh	HIV Env fusion	FN deposit inh	rRNA inh HTS	DENV2 CPE	PglD DTNB
CCCNC(=O)N1[C@H](C#N)[C@H](c2ccc(-c3cccnc3)cc2)[C@@H]1CO	–	64[16.7 µM]	–	–	–	–
COc1ccc(NC(=O)N(C)C[C@@H]2Oc3ccc(NC(=O)CCC(F)(F)F)cc3CC(=O)N([C@@H](C)CO)C[C@@H]2C)cc1	–	–	–	–	–	–
C[C@H]1CN([C@@H](C)CO)C(=O)c2cc(NS(=O)(=O)c3cn(C)cn3)ccc2O[C@H]1CN(C)Cc1ccc(C(=O)O)cc1	–	·	·	–	–	–
O=C(C(O)c1ccccc1)N1CCN(S(=O)(=O)c2ccc(F)c(F)c2)CC1 (centres undefined)	·	–	–	·	–	·
N#Cc1ccc(S(=O)(=O)N2CCCN(c3nc4ccc(Cl)cc4s3)CC2)cc1	·	55	–	–	–	–
CC(C)CC#Cc1ccc([C@H]2[C@H](CO)N3CCCCN(S(=O)(=O)Cc4ccccc4)C[C@@H]23)cc1	–	·	·	–	–	–
C[C@@H]1CN([C@@H](C)CO)C(=O)c2cc(-c3ccccc3F)cnc2O[C@H]1CN(C)C(=O)c1cnccn1	–	·	–	–	–	–
CN(C)CC(=O)N1[C@H](C#N)[C@H](c2ccc(C#CC3CCCC3)cc2)[C@H]1CO	–	–	–	–	–	–
COc1ccc(S(=O)(=O)Nc2ccc3c(c2)C(=O)N([C@H](C)CO)C[C@@H](C)[C@@H](CN(C)S(=O)(=O)c2cn(C)cn2)OCCCC[C@H](C)O3)cc1	–	–	·	–	53	–
CC(C)CC#Cc1ccc([C@@H]2[C@H](CO)N3CCCCN(S(=O)(=O)Cc4ccccc4)C[C@@H]23)cc1	–	·	·	–	23.2	–
CCOc1ccc2c(c1)-c1c(ssc1=S)C(C)(C)N2C(=O)c1ccco1	·	71	–	·	·	–
COc1cc(C(=O)NC(=S)NNC(=O)c2ccc3c(c2)OCO3)cc(OC)c1OC	–	–	–	-23.4	–	–
CO[C@H]1CN(C)C(=O)c2cc(NC(=O)C3CCCC3)ccc2OC[C@H](C)N(CC2CC2)C[C@H]1C	–	·	–	–	–	–
CC(=O)N(c1ccccc1C)S(=O)(=O)c1ccc(Cl)cc1	·	–	·	–	–	·
Cn1nc(C(=O)NNc2c(F)c(F)cc(F)c2F)c2ccccc2c1=O	–	–	–	-21	–	–
Clc1ccc2c(c1)C1CC2CCN1Cc1ccccc1 (centres undefined)	–	–	–	–	–	–
O=C1c2ccccc2C(=O)N1CC(=O)N1c2ccccc2Sc2ccc(C(F)(F)F)cc21	–	·	–	–	35	–
C=CCN=C1NC(c2ccc(Cl)cc2)C(C(=O)OC)=C(C)N1Cc1cccc(C(F)(F)F)c1 (centres undefined)	·	59.8	–	–	–	·
COc1ccc(NC(=O)C2CCCN2S(=O)(=O)c2ccc3c(c2)CCC(=O)N3)cc1Cl (centres undefined)	–	85	–	–	–	–
CCN1[C@@H]2c3ccc(C4=CCCC4)c(=O)n3C[C@H]1[C@H](CO)[C@H]2C(=O)N[C@@H](C)c1ccccc1	–	·	·	–	–	–
C[C@@H](NC(=O)C[C@H]1CC[C@@H]2[C@H](COC[C@H](O)CN2C(=O)Nc2ccccc2)O1)c1ccccc1	–	·	–	–	21	–
CCCNC(=O)[C@@H]1[C@@H](CO)[C@@H]2Cn3c(ccc(-c4ccccc4)c3=O)[C@H]1N2C(=O)CC	–	·	·	–	–	·
Cc1ccc(S(=O)(=O)N(C)C[C@H]2Oc3cc(-c4cccc(F)c4)ccc3S(=O)(=O)N([C@H](C)CO)C[C@H]2C)cc1	–	64[16.7 µM]	·	–	–	–
CCCCOC(=O)C1CN(c2ccccc2)N=C1C(C)=O (centres undefined)	–	–	–	-32.5	?	·
CC(C)NC(=O)N(C)C[C@@H]1OCCCC[C@@H](C)Oc2ccc(NC(=O)Nc3cccc4ccccc34)cc2C(=O)N([C@@H](C)CO)C[C@@H]1C	–	–	–	–	–	–
SMILES	PGC1a acetyl inh	HIV Env fusion	FN deposit inh	rRNA inh HTS	DENV2 CPE	PglD DTNB
CO[C@H]1CN(C)C(=O)c2ccc(NC(=O)C3CC3)cc2OC[C@@H](C)N(C(C)=O)C[C@@H]1C	–	62[16.7 µM]	–	–	–	–
COc1ccc(NS(=O)(=O)c2cc([N+](=O)[O-])ccc2NN=Cc2ccccc2OCC(=O)O)cc1	–	·	–	-32	–	–
Cc1ccc(C(=O)OCC(=O)N2CCC(c3ccccc3)=N2)c(C)c1	–	·	–	–	–	–
CCC(=O)N1[C@H](CO)[C@H](c2ccc(-c3cccc(OC)c3)cc2)[C@@H]1CNC(C)=O	·	·	–	–	–	·
CC(=O)NC(c1cc(Cl)c2cccnc2c1O)C(C)C (centres undefined)	–	–	–	–	42	–
O=C(C[C@@H]1CC[C@H]2[C@@H](COC[C@@H](O)CN2Cc2cccc(Cl)c2)O1)N1CCCCC1	–	–	–	–	–	–
CCCn1c(=O)c(C(=O)NNS(=O)(=O)c2ccc(C)cc2)c(O)c2ccccc21	–	·	–	–	35.2	·
C[C@H]1CN([C@@H](C)CO)C(=O)c2cc(/C=C/c3ccccc3)cnc2O[C@H]1CN(C)S(=O)(=O)c1ccccc1	–	–	–	–	–	–
CC1CC(C)CN(C(=S)SCc2nc(N)nc(Nc3ccccc3)n2)C1 (centres undefined)	·	–	–	-22	–	·
CN(Cc1ccc(Cl)c(Cl)c1)C(=O)C1CC(=O)N(c2ccc3c(c2)OCCO3)C1 (centres undefined)	–	–	–	–	30	–
CCN1C(=O)C(CC(=O)Nc2ccc(OC)cc2)N(Cc2cccs2)C1=S (centres undefined)	–	·	·	-30.7	–	·
Cc1noc(C)c1NC(=O)Nc1ccc2c(c1)CC(=O)N([C@@H](C)CO)C[C@H](C)[C@H](CN(C)C(=O)Nc1ccc(C(F)(F)F)cc1)O2	–	–	·	–	–	–
C[C@@H]1CN([C@H](C)CO)C(=O)c2cc(NS(=O)(=O)c3ccc(F)cc3)ccc2O[C@@H]1CN(C)Cc1ccc(C(=O)O)cc1	–	–	–	–	–	–
Cc1noc(C)c1NC(=O)N(C)C[C@H]1Oc2ccc(NS(=O)(=O)c3cccs3)cc2C(=O)N([C@@H](C)CO)C[C@@H]1C	–	·	·	–	38	–
O=C(CSc1nnc(-c2ccccc2)n1-c1ccc(Cl)cc1)N/N=C/c1ccccc1C(=O)O	45	–	–	–	–	–
CCC[C@@H](CNC)NC[C@H](Cc1ccccc1)NCCCCc1ccccc1	–	–	–	–	–	–
CC(C)N(CCc1ccncc1)C(=S)Nc1cccc(Cl)c1	–	–	–	-17.2	–	·

Bioassay records: PubChem BioAssay, Broad Institute
